Key:
[1] = test system: MDA-MB-435; assay: Cytotoxicity against human MDA-MB-435 cells assessed as cell growth at 10 uM after 48 hrs by SRB assay; type: functional; settings: MDA-MB-435, 48 h, read-out: Activity
Procedure, shortened: (§1)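 First stage of the NCI 60 human tumour cell line screen: a single dose is tested against every line. Cell growth is read as cellular protein by sulforhodamine B colorimetry after 48 h of drug exposure, with reference to a time-zero control and to untreated plates.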

[2] = test system: PC-3; assay: Cytotoxicity against human PC3 cells assessed as cell growth at 10 uM after 48 hrs by SRB assay; type: functional; settings: PC-3, 48 h, read-out: Activity; procedure, shortened: as §1
[3] = test system: DU-145; assay: Cytotoxicity against human DU145 cells assessed as cell growth at 10 uM after 48 hrs by SRB assay; type: functional; settings: DU-145, 48 h, read-out: Activity
Procedure, shortened: (§2)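 NCI 60-cell-line screen, first stage: compound at a single dose of […] (unit as printed) for 48 h. Cellular protein was measured by sulforhodamine B colorimetry. Growth was determined using a time-zero cell control and plates not exposed to drug.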

[4] = test system: MDA-MB-231; assay: Cytotoxicity against human MDA-MB-231 cells assessed as cell growth at 10 uM after 48 hrs by SRB assay; type: functional; settings: MDA-MB-231, 48 h, read-out: Activity; procedure, shortened: as §1
[5] = test system: NCI-H226; assay: Cytotoxicity against human NCI-H226 cells assessed as cell growth at 10 uM after 48 hrs by SRB assay; type: functional; settings: NCI-H226, 48 h, read-out: Activity; procedure, shortened: as §1
[6] = Cytotoxicity against human H1299 cells assessed as cell viability at 1 uM after 48 hrs by MTT assay; type: functional; settings: NCI-H1299, 48 h, read-out: Activity
Procedure, shortened: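 About 2×10³ H1299 cells per well were grown for 24 h at 37 °C in 5% CO2. Compound was dissolved in DMSO immediately before use, diluted in complete medium and left on cells for 48 h. MTT was then added for 4 h at 37 °C, followed by SDS/DMF lysis buffer for 16 h at 37 °C. Absorbance was read at 550 nm.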

[7] = test system: HOP-62; assay: Cytotoxicity against human HOP62 cells assessed as cell growth at 10 uM after 48 hrs by SRB assay; type: functional; settings: HOP-62, 48 h, read-out: Activity; procedure, shortened: as §2
[8] = test system: KM12; assay: Cytotoxicity against human KM12 cells assessed as cell growth at 10 uM after 48 hrs by SRB assay; type: functional; settings: KM12, 48 h, read-out: Activity
[9] = test system: OVCAR-8; assay: Cytotoxicity against human OVCAR8 cells assessed as cell growth at 10 uM after 48 hrs by SRB assay; type: functional; settings: OVCAR-8, 48 h, read-out: Activity; procedure, shortened: as §1
[10] = test system: CCRF-CEM; assay: Cytotoxicity against human CCRF-CEM cells assessed as cell growth at 10 uM after 48 hrs by SRB assay; type: functional; settings: read-out: Activity
[11] = test system: SR; assay: Cytotoxicity against human SR cells assessed as cell growth at 10 uM after 48 hrs by SRB assay; type: functional; settings: read-out: Activity
Procedure, shortened: (§3)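 First stage of the NCI 60 human tumour cell line screen, with each compound tested at a single dose of 10. Cellular protein measured by sulforhodamine B colorimetry after 48 h drug exposure. Growth is calculated against a time-zero cell control and against plates not exposed to drug.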

[12] = target: Telomerase reverse transcriptase (Homo sapiens) (UniProt O14746); assay: Inhibition of human tert transcriptional activity assessed as SEAP activity at 1 uM after 24 hrs by SEAP reporter assay; parameters: scale not given: the % may be the effect or the level left
Telomerase reverse transcriptase (Homo sapiens), sequence (O14746 whole entry): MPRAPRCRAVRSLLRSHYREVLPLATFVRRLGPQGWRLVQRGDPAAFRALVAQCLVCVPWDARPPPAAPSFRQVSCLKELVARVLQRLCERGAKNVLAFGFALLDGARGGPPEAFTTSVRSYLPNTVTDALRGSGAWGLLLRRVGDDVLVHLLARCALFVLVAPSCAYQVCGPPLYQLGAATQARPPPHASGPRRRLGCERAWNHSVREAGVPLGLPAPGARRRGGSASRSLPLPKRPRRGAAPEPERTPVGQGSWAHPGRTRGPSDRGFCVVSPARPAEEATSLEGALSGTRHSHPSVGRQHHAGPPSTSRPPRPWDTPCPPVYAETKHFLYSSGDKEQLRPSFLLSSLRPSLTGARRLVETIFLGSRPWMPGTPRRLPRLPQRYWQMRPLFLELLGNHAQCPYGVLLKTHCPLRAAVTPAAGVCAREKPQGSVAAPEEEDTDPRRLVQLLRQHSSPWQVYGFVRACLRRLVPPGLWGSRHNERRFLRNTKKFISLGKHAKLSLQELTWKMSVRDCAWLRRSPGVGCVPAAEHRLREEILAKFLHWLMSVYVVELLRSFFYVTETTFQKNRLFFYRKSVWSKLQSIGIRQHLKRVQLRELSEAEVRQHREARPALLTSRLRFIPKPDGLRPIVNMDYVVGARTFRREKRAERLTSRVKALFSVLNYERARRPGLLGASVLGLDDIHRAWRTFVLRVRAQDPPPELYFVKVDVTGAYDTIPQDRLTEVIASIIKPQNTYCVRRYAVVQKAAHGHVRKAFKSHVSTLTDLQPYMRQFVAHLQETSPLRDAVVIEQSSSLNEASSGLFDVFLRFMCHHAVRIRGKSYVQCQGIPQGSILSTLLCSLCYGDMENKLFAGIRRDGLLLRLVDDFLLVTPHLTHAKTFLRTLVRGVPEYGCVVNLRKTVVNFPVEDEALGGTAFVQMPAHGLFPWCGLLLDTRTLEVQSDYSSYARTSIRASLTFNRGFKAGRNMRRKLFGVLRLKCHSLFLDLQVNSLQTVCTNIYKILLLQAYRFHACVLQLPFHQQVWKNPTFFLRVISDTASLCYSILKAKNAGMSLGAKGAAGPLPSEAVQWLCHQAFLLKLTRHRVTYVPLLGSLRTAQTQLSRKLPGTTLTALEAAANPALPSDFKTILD
Procedure, shortened: (§4)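 Reporter assay for hTERT transcriptional activity using secreted alkaline phosphatase. About 2 × 10³ cells per well were grown for 24 h at 37 °C, then given fresh medium. Buffer was added to the medium: 2 M diethanolamine, 1 mM MgCl2 and 20 mM L-homoarginine. p-Nitrophenyl phosphate was added to 12 mM final. The rate of absorbance increase was read at 405 nm.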

[13] = test system: U-251; assay: Cytotoxicity against human U251 cells assessed as cell growth at 10 uM after 48 hrs by SRB assay; type: functional; settings: U-251, 48 h, read-out: Activity; procedure, shortened: as §3
[14] = test system: SNB-19; assay: Cytotoxicity against human SNB19 cells assessed as cell growth at 10 uM after 48 hrs by SRB assay; type: functional; settings: SNB-19, 48 h, read-out: Activity; procedure, shortened: as §3
[15] = test system: SF-539; assay: Cytotoxicity against human SF539 cells assessed as cell growth at 10 uM after 48 hrs by SRB assay; type: functional; settings: SF-539, 48 h, read-out: Activity; procedure, shortened: as §1
[16] = test system: A549; assay: Cytotoxicity against human A549 cells assessed as cell growth at 10 uM after 48 hrs by SRB assay; type: functional; settings: A549, 48 h, read-out: Activity
[17] = test system: T47D; assay: Cytotoxicity against human T47D cells assessed as cell growth at 10 uM after 48 hrs by SRB assay; type: functional; settings: read-out: Activity; procedure, shortened: as §3
[18] = test system: Malme-3M; assay: Cytotoxicity against human MALME-3M cells assessed as cell growth at 10 uM after 48 hrs by SRB assay; type: functional; settings: read-out: Activity
[19] = test system: HL-60(TB); assay: Cytotoxicity against human HL-60(TB) cells assessed as cell growth at 10 uM after 48 hrs by SRB assay; type: functional; settings: HL-60, 48 h, read-out: Activity
Procedure, shortened: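 NCI 60-cell panel first-stage screen at a single dose in the HL-60(TB) leukemia line. Cellular protein was measured by sulforhodamine B colorimetry after 48 h of drug exposure. Growth was referenced to a time-zero cell control and to plates not exposed to drug.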

[20] = test system: A498; assay: Cytotoxicity against human A498 cells assessed as cell growth at 10 uM after 48 hrs by SRB assay; type: functional; settings: A498, 48 h, read-out: Activity
[21] = test system: SK-MEL-28; assay: Cytotoxicity against human SK-MEL-28 cells assessed as cell growth at 10 uM after 48 hrs by SRB assay; type: functional; settings: SK-MEL-28, 48 h, read-out: Activity; procedure, shortened: as §1
[22] = Cytotoxicity against human UO31 cells assessed as cell growth at 10 uM after 48 hrs by SRB assay; type: functional; settings: UO-31, 48 h, read-out: Activity; procedure, shortened: as §3
[23] = test system: RPMI-8226; assay: Cytotoxicity against human RPMI8226 cells assessed as cell growth at 10 uM after 48 hrs by SRB assay; type: functional; settings: RPMI-8226, 48 h, read-out: Activity; procedure, shortened: as §1
[24] = target: Telomerase reverse transcriptase (Homo sapiens) (UniProt O14746); assay: Inhibition of human tert transcriptional activity assessed as SEAP activity at 10 uM after 24 hrs by SEAP reporter assay; parameters: scale not given: the % may be the effect or the level left; procedure, shortened: as §4
[25] = test system: SF-268; assay: Cytotoxicity against human SF268 cells assessed as cell growth at 10 uM after 48 hrs by SRB assay; type: functional; settings: SF-268, 48 h, read-out: Activity; procedure, shortened: as §1
[26] = test system: LOX IMVI; assay: Cytotoxicity against human LOXIMVI cells assessed as cell growth at 10 uM after 48 hrs by SRB assay; type: functional; settings: read-out: Activity; procedure, shortened: as §2
[27] = test system: HCC 2998; assay: Cytotoxicity against human HCC2998 cells assessed as cell growth at 10 uM after 48 hrs by SRB assay; type: functional; settings: HCC 2998, 48 h, read-out: Activity
[28] = test system: SN12C; assay: Cytotoxicity against human SN12C cells assessed as cell growth at 10 uM after 48 hrs by SRB assay; type: functional; settings: read-out: Activity; procedure, shortened: as §1
[29] = test system: HCT-116; assay: Cytotoxicity against human HCT116 cells assessed as cell growth at 10 uM after 48 hrs by SRB assay; type: functional; settings: HCT-116, 48 h, read-out: Activity
[30] = test system: NCI-H23; assay: Cytotoxicity against human NCI-H23 cells assessed as cell growth at 10 uM after 48 hrs by SRB assay; type: functional; settings: NCI-H23, 48 h, read-out: Activity; procedure, shortened: as §1

Structure (SMILES) | growth at 10 µM [1] [%] | growth at 10 µM [2] [%] | growth at 10 µM [3] [%] | growth at 10 µM [4] [%] | growth at 10 µM [5] [%] | viability at 1 µM [6] [%] | growth at 10 µM [7] [%] | growth at 10 µM [8] [%] | growth at 10 µM [9] [%] | growth at 10 µM [10] [%] | growth at 10 µM [11] [%] | Activity [12] [%] | growth at 10 µM [13] [%] | growth at 10 µM [14] [%] | growth at 10 µM [15] [%] | growth at 10 µM [16] [%] | growth at 10 µM [17] [%] | growth at 10 µM [18] [%] | growth at 10 µM [19] [%] | growth at 10 µM [20] [%] | other results
O=C1c2ccccc2C(=O)c2c1ccc1[nH]c(=S)[nH]c21 | 114 | 78.8 | 99.3 | 108 | 83.7 | 101 | 96.7 | 102 | 140 | 61.9 | 125 | 97 | 88.8 | 91.3 | 91.3 | 118 | 81.9 | 87.5 | 97.6 | 94.3 | growth at 10 µM [21]: 118%; growth at 10 µM [22]: 97.8%; growth at 10 µM [23]: 101%; Activity [24]: 100%; growth at 10 µM [25]: 90.3%; growth at 10 µM [26]: 84%; growth at 10 µM [27]: 114%; growth at 10 µM [28]: 88%; growth at 10 µM [29]: 96.3%; growth at 10 µM [30]: 113%
CCSc1nc2ccc3c(c2[nH]1)C(=O)c1ccccc1C3=O | 68.4 | 53.8 | 64.5 | 84.8 | 62.1 | 109 | 95.6 | 68.3 | 96.8 | 36.9 | 129 | 100 | 65 | 87.9 | 58.6 | 101 | 30.8 | 63.3 | 62.6 | 75.5 | growth at 10 µM [21]: 97.7%; growth at 10 µM [22]: 49.2%; growth at 10 µM [23]: 28.5%; Activity [24]: 90%; growth at 10 µM [25]: 75.7%; growth at 10 µM [26]: 36.7%; growth at 10 µM [27]: 89.4%; growth at 10 µM [28]: 67.9%; growth at 10 µM [29]: 68.8%; growth at 10 µM [30]: 87.4%
O=C1c2ccccc2C(=O)c2c1ccc1nc3n(c21)CCS3 | 83.1 | 93.9 | 68.8 | 94 | 80.5 | 115 | 85.3 | 84.9 | 75.4 | 66.8 | 60.6 | 107 | 72.5 | 74.5 | 74.1 | 81.2 | 73.1 | 87.6 | 78.8 | 73.7 | growth at 10 µM [21]: 109%; growth at 10 µM [22]: 45.8%; growth at 10 µM [23]: 71.7%; Activity [24]: 53%; growth at 10 µM [25]: 56.1%; growth at 10 µM [26]: 65.9%; growth at 10 µM [27]: 94.8%; growth at 10 µM [28]: 74.9%; growth at 10 µM [29]: 68.4%; growth at 10 µM [30]: 84.3%

From ChEMBL document CHEMBL3120102, “Structure-based design, synthesis and biological evaluation of novel anthra[1,2-d]imidazole-6,11-dione homologues as potential antitumor agents” (2013)
